The list is not random: actives were taken first. Their share in the collection is about 2.5%.
MBD2 DNA inh: MBD2-methylated oligo binding inhibition; Q9UBB5; TR-FRET, MBD2 binding to methylated oligonucleotide; AID 686964; 370,000 tested, 0.31% active; inhibition, % at 4.4 µM; in the data active means inhibition above about 13%
Target sequence (Q9UBB5 whole entry, looked up): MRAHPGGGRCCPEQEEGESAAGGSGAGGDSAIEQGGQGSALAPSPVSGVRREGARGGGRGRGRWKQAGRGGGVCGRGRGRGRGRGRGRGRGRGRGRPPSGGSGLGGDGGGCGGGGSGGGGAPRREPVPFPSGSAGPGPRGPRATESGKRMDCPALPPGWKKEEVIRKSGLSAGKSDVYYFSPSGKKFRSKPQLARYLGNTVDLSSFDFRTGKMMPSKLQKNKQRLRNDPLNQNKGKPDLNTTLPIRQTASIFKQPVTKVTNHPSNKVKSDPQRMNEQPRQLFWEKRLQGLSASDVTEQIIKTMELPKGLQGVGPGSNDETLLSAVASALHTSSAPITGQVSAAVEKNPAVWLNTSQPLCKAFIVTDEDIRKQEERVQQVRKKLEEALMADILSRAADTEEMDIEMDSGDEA
NS3 helicase inh: blocks Hepatitis C virus NS3 helicase unwinding; AID 1800; NS3 helicase DNA unwinding, Cy5 molecular beacon fluorescence; 290,000 tested, 0.56% active; inhibition, % at 10.9 µM;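 active means inhibition above the mean of all tested compounds plus 3 SD, set per campaign, cut at about 35% in these data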;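 further: 0% = DMSO wells and 100% = thioflavine S control wells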
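Control set: DMSO versus 110 µM thioflavine S; Material: NS3 helicase fragment of HCV; Measured by: Cy5 fluorescence at 0 and 60 min, beacon hairpin quenching; Read-out basis: percent inhibition from t60/t0 fluorescence ratio; Times: reaction time 60 min, 25 °C; Repeats: single replicate; Compound dosing: single dose, 10.9 µM nominal final, DMSO 0.8% final.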
DNMT1 inh: DNMT1 (human) enzyme inhibition; P26358; DNMT1 molecular beacon, Hinp1I cleavage, fluorescence; inhibition (reported as % activation of signal), % at 10 µM; 360,000 tested, 0.83% active; AID 588458; in the data active means inhibition above about 50%
SUMO1 PPI mod: SUMO1-SIM interaction modulation; 360,000 tested, 0.33% active; inhibition, % at 20 µM; AID 602429; SUMO1 binding to a labelled peptide, TR-FRET, 1 h
Target sequence (P63165 whole entry, looked up): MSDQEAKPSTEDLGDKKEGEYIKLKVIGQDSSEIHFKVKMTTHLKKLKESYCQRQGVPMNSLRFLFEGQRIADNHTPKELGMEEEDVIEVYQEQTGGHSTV
Pemphigus Ab inh: blocks pemphigus antibody binding to human desmoglein-3 | P32926 | DSG3-coupled beads, scFv-anti-DSG3-GFP binding, flow cytometry; stronger effect = lower value | binding (percent of control), % at 10 µM | 310,000 tested, 0.48% active;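 active means binding more than 3 SD below its plate's average and above zero; inconclusive means below that plate limit but binding exactly zero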;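 further: hits lower antibody fragment binding to DSG3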
UHRF1 MBD2 ctr: human UHRF1 methylated DNA binding inhibitors; Q96T88; UHRF1 binding to methylated oligo, TR-FRET; inhibition, % at 4.4 µM; 370,000 tested, 0.75% active; AID 687016; in the data active means inhibition above about 21%;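 further: UHRF1 SRA domain binding a hemimethylated CpG hairpin DNA probe; 0% = median of test compound wells and 100% = reference inhibitor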
NS3 hel confirm: confirmation of Hepatitis C virus NS3 helicase inhibitors; shares compounds with NS3 helicase inh; NS3 helicase DNA unwinding, Cy5 molecular beacon fluorescence; inhibition, % at 10.9 µM; 1,600 tested, 31% active;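 active means inhibition above the mean of all tested compounds plus 3 SD, cutoff set per campaign, cut at about 36% in these data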
FID counter trip: counter-screen for HCV NS3 helicase inhibitors: DNA intercalator displacement. 1,600 tested, 4% active. AID 1945. shares compounds with NS3 helicase inh. DNA fluorescent intercalator displacement, fluorescence. inhibition, % at 7.9 µM;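 further: 0% = vehicle and 100% = reference compound; higher means more displacement of ethidium bromide from the DNA hairpin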
FID counter DR: counter-screen for HCV NS3 helicase inhibitors: DNA intercalator displacement dose response; fluorescent intercalator displacement from DNA, fluorescence; shares compounds with NS3 helicase inh; 120 tested, under 10 active; IC50, µM; call rule not given here
An asterisk follows results filed as active. Unless noted, no stated cut-off is given here; in the data, active means inhibition above about 37%; inactive means the rest.

How did C=CCn1c(SCC(=O)NCc2ccc3c(c2)OCO3)nnc1C1COc2ccccc2O1 (stereo not drawn) do in these assays?
MBD2 DNA inh: -1; NS3 helicase inh: -6; DNMT1 inh: 1; SUMO1 PPI mod: 3; Pemphigus Ab inh: 105; UHRF1 MBD2 ctr: 4

How did CCCCOc1ccccc1C(=O)NNC(=S)NC(=O)c1ccccc1[N+](=O)[O-] do in these assays?
MBD2 DNA inh: -2; NS3 helicase inh: 40*; DNMT1 inh: 1; SUMO1 PPI mod: -7; Pemphigus Ab inh: 117; UHRF1 MBD2 ctr: -2; NS3 hel confirm: 51*; FID counter trip: -3; FID counter DR: >79

What do the screens show for `CCOc1ccc(N(CC(=O)NCc2ccccc2)S(=O)(=O)c2ccc(C)cc2)cc1`?
MBD2 DNA inh: 2; NS3 helicase inh: -3; DNMT1 inh: 0; SUMO1 PPI mod: 7; Pemphigus Ab inh: 99; UHRF1 MBD2 ctr: -2

Results for O=C1ON=C(c2ccccc2)/C1=C/c1ccc(O)c(O)c1 ?
MBD2 DNA inh: -6; NS3 helicase inh: 46*; DNMT1 inh: 10; SUMO1 PPI mod: -14; Pemphigus Ab inh: 90; UHRF1 MBD2 ctr: 0; NS3 hel confirm: 17; FID counter trip: 4

How did Cc1ccc(NC(=O)CN(C)C(=O)COc2ccccc2-c2ccccc2)cc1 do in these assays?
MBD2 DNA inh: -2; DNMT1 inh: -8; SUMO1 PPI mod: 0; Pemphigus Ab inh: 116; UHRF1 MBD2 ctr: 2

Results for CN(C)c1ccc(C=c2c3ccccc3n3c2cc(-c2ccc(Cl)cc2)[n+]3C)cc1 ?
MBD2 DNA inh: 5; DNMT1 inh: 35; SUMO1 PPI mod: -112; UHRF1 MBD2 ctr: 19

How did CCOC(=O)C1=C(C)NC(C)=C(C(=O)OC)C1c1ccco1 (stereo not drawn) do in these assays?
MBD2 DNA inh: -1; NS3 helicase inh: 37*; DNMT1 inh: 1; SUMO1 PPI mod: -5; Pemphigus Ab inh: 115; UHRF1 MBD2 ctr: 2; NS3 hel confirm: -5; FID counter trip: 10

What do the screens show for `Oc1ccc(/C=N/N=C(c2ccccc2)c2ccccc2)c(O)c1O`?
MBD2 DNA inh: -5; NS3 helicase inh: 52*; DNMT1 inh: -10; SUMO1 PPI mod: -4; Pemphigus Ab inh: 52; UHRF1 MBD2 ctr: -1; NS3 hel confirm: -22; FID counter trip: 21

Results for Cc1cc(N2CCOCC2)ncc1[N+](=O)[O-] ?
MBD2 DNA inh: -3; NS3 helicase inh: 16; DNMT1 inh: -1; SUMO1 PPI mod: -15; Pemphigus Ab inh: 96; UHRF1 MBD2 ctr: -3

What do the screens show for `O=[N+]([O-])c1ccc(N2CCN(S(=O)(=O)c3ccc4ccccc4c3)CC2)cc1NCC1CCCO1` (stereo not drawn)?
MBD2 DNA inh: 0; NS3 helicase inh: 53*; DNMT1 inh: -3; SUMO1 PPI mod: -4; Pemphigus Ab inh: 79; UHRF1 MBD2 ctr: 5; NS3 hel confirm: 6; FID counter trip: -7

What do the screens show for `O=c1ccc(N=Nc2ccccc2)ccc1O`?
MBD2 DNA inh: -8; NS3 helicase inh: 51*; DNMT1 inh: -2; SUMO1 PPI mod: -85; Pemphigus Ab inh: 110; UHRF1 MBD2 ctr: -5; NS3 hel confirm: 48*; FID counter trip: -2; FID counter DR: >79

What do the screens show for `CCOC(=O)c1sc(Nc2nc3ccc(OC)cc3s2)cc1C`?
MBD2 DNA inh: 2; NS3 helicase inh: 12; DNMT1 inh: -12; SUMO1 PPI mod: 4; Pemphigus Ab inh: 106; UHRF1 MBD2 ctr: -1

How did COc1ccc(CN(C)C[C@H]2OCCCC[C@H](C)Oc3ccc(NC(=O)CCC(F)(F)F)cc3C(=O)N([C@@H](C)CO)C[C@@H]2C)cc1 do in these assays?
MBD2 DNA inh: 0; DNMT1 inh: 5; SUMO1 PPI mod: 2; UHRF1 MBD2 ctr: 5

How did COc1ccc(OCC(=O)N/N=C/C(C)=C/c2ccco2)c(Br)c1 do in these assays?
MBD2 DNA inh: -6; NS3 helicase inh: 45*; DNMT1 inh: 16; SUMO1 PPI mod: 1; Pemphigus Ab inh: 102; UHRF1 MBD2 ctr: -1; NS3 hel confirm: 5; FID counter trip: -6

How did CN(C)S(=O)(=O)Oc1ccccc1C(=O)Nc1ccc(F)cc1F do in these assays?
MBD2 DNA inh: 2; NS3 helicase inh: -3; DNMT1 inh: 0; SUMO1 PPI mod: -2; Pemphigus Ab inh: 98; UHRF1 MBD2 ctr: 2

What do the screens show for `C[C@@H]1CN([C@H](C)CO)S(=O)(=O)c2ccc(Br)cc2O[C@@H]1CN(C)Cc1ccc(C(=O)O)cc1`?
MBD2 DNA inh: -1; DNMT1 inh: 3; SUMO1 PPI mod: 3; UHRF1 MBD2 ctr: -3

Results for Cc1cc(C(=O)Cn2nc(C(=O)O)c3ccccc3c2=O)c(C)n1CC(F)(F)F ?
MBD2 DNA inh: -6; NS3 helicase inh: 6; DNMT1 inh: 2; SUMO1 PPI mod: 5; Pemphigus Ab inh: 117; UHRF1 MBD2 ctr: -2

Results for Cc1ccc(S(=O)(=O)/N=C2/NC(=O)/C(=C\c3ccco3)S2)cc1 ?
MBD2 DNA inh: -4; NS3 helicase inh: 38*; DNMT1 inh: 29; SUMO1 PPI mod: 36; Pemphigus Ab inh: 115; UHRF1 MBD2 ctr: 7; NS3 hel confirm: 67*; FID counter trip: -3

How did O=C(CSc1ccccc1F)NC(=O)NCc1ccco1 do in these assays?
MBD2 DNA inh: -4; NS3 helicase inh: 31; DNMT1 inh: 9; SUMO1 PPI mod: 2; Pemphigus Ab inh: 99; UHRF1 MBD2 ctr: 2

What do the screens show for `O=c1[nH]c(CSc2nnc(Nc3ccccc3)s2)nc2ccccc12`?
MBD2 DNA inh: 2; NS3 helicase inh: -1; DNMT1 inh: 14; SUMO1 PPI mod: -3; Pemphigus Ab inh: 108; UHRF1 MBD2 ctr: 2

Results for CCN(CC)S(=O)(=O)c1cc(OC)ccc1N=Nc1ccc(O)c2ncccc12 ?
MBD2 DNA inh: -1; NS3 helicase inh: 50*; DNMT1 inh: -8; SUMO1 PPI mod: -34; Pemphigus Ab inh: 97; UHRF1 MBD2 ctr: -3; NS3 hel confirm: 68*; FID counter trip: -3

What do the screens show for `S=c1nc[nH]c2c1cnn2Cc1ccccc1`?
MBD2 DNA inh: 0; NS3 helicase inh: 41*; DNMT1 inh: -1; SUMO1 PPI mod: -1; Pemphigus Ab inh: 116; UHRF1 MBD2 ctr: -4; NS3 hel confirm: 2; FID counter trip: -4

How did O=C(Nc1cccc2ccccc12)c1ccccc1 do in these assays?
MBD2 DNA inh: -2; NS3 helicase inh: 1; DNMT1 inh: 0; SUMO1 PPI mod: -1; Pemphigus Ab inh: 90; UHRF1 MBD2 ctr: 2

Source: PubChem BioAssay (several laboratories)
